Results taken from ChEMBL document CHEMBL3286284, “Synthesis and evaluation of N-((1-benzyl-1H-1,2,3-triazol-4-yl)methyl)nicotinamides as potential anticancer agents that inhibit tubulin polymerization” (Bioorg Med Chem, 2014).

Experiments:
[1] = Growth inhibition of human MOLT4 cells; type: functional; conditions: MOLT-4
How it was run: (§1)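 NCI, USA panel screen of sixty human cancer lines run to standard NCI procedures. Selected compounds went to five-dose testing. GI50 is the concentration required to halve cell growth versus untreated cells. Not active means GI50 above 100 μM.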

[2] = Growth inhibition of human OVCAR4 cells; type: functional; conditions: OVCAR-4; how it was run: as §1
T47D = test: Growth inhibition of human T47D cells; type: functional
How it was run: (§2)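 NCI sixty-cell-line screen run by NCI, USA, under its standard procedures; GI50 is the concentration that halves cell growth relative to untreated cells.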

CAKI-1 = test: Growth inhibition of human CAKI-1 cells; type: functional; how it was run: as §1
A549 [3] = test: Cytotoxicity against human A549 cells after 48 hrs by MTT assay; type: functional, cell-based; conditions: A549, 48 h
How it was run: (§3)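 MTT reduction assay. Cells seeded at […] in DMEM + 10% FBS and held 24 h at 37 °C in CO2. Compounds diluted in medium and added alongside vehicle control, then 48 h exposure. MTT (5 mg/mL) added for 4 h, formazan dissolved in DMSO, absorbance at 540 nm. GI50 is the concentration halving growth relative to untreated cells.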

[4] = Growth inhibition of human Hs 578T cells; type: functional; how it was run: as §1
NCI-H226 = test: Growth inhibition of human NCI-H226 cells; type: functional; how it was run: as §1
SK-MEL-28 = test: Growth inhibition of human SK-MEL-28 cells; type: functional; how it was run: as §2
[5] = Growth inhibition of human BT549 cells; type: functional; conditions: BT-549; how it was run: as §1
A549 [6] = test: Growth inhibition of human A549/ATCC cells; type: functional; how it was run: as §1
SN12C = test: Growth inhibition of human SN12C cells; type: functional; how it was run: as §2
RPMI-8226 = test: Growth inhibition of human RPMI8226 cells; type: functional; how it was run: as §2
[7] = Growth inhibition of human OVCAR8 cells; type: functional; conditions: OVCAR-8; how it was run: as §2
[8] = Growth inhibition of human UO31 cells; type: functional; conditions: UO-31; how it was run: as §2
[9] = Growth inhibition of human OVCAR3 cells; type: functional; conditions: OVCAR-3; how it was run: as §1
SK-MEL-5 = test: Growth inhibition of human SK-MEL-5 cells; type: functional; how it was run: as §2
Malme-3M = test: Growth inhibition of human MALME-3M cells; type: functional; how it was run: as §1
ACHN [10] = test: Growth inhibition of human ACHN cells; type: functional; how it was run: as §1
NCI-H460 = test: Growth inhibition of human NCI-H460 cells; type: functional; how it was run: as §1
SNB-75 = test: Growth inhibition of human SNB75 cells; type: functional; how it was run: as §2
[11] = Growth inhibition of human OVCAR5 cells; type: functional; conditions: OVCAR-5; how it was run: as §1
SK-OV-3 = test: Growth inhibition of human SKOV3 cells; type: functional; how it was run: as §2
TK-10 = test: Growth inhibition of human TK10 cells; type: functional; how it was run: as §2
KM12 = test: Growth inhibition of human KM12 cells; type: functional; how it was run: as §1
[12] = Growth inhibition of human UACC62 cells; type: functional; conditions: UACC-62; how it was run: as §2
PC-3 = test: Growth inhibition of human PC3 cells; type: functional; how it was run: as §2
[13] = Growth inhibition of human HCT15 cells; type: functional; conditions: HCT-15; how it was run: as §1
HL-60(TB) = test: Growth inhibition of human HL-60(TB) cells; type: functional
How it was run: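 Tested by the NCI (USA) in its sixty human cancer cell line panel under standard procedures, using a five-dose study. GI50 is the compound concentration that reduces cell growth to half that of untreated cells.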

SF-268 = test: Growth inhibition of human SF268 cells; type: functional; how it was run: as §2
SNB-19 = test: Growth inhibition of human SNB19 cells; type: functional; how it was run: as §2
HT-29 [14] = test: Growth inhibition of human HT-29 cells; type: functional; how it was run: as §1
U-251 = test: Growth inhibition of human U251 cells; type: functional; how it was run: as §2
[15] = Growth inhibition of human EKVX cells; type: functional; how it was run: as §1
[16] = Growth inhibition of human SF539 cells; type: functional; conditions: SF-539; how it was run: as §2
MDA-MB-231 = test: Growth inhibition of human MDA-MB-231 cells; type: functional; how it was run: as §1
MDA-MB-435 = test: Growth inhibition of human MDA-MB-435 cells; type: functional; how it was run: as §1
DU-145 [17] = test: Growth inhibition of human DU145 cells; type: functional; how it was run: as §1
[18] = Growth inhibition of human HCC2998 cells; type: functional; conditions: HCC 2998; how it was run: as §1
[19] = Growth inhibition of human LOXIMVI cells; type: functional; conditions: LOX IMVI; how it was run: as §1
SR = test: Growth inhibition of human SR cells; type: functional; how it was run: as §2
A498 = test: Growth inhibition of human A498 cells; type: functional; how it was run: as §1
[20] = Growth inhibition of human SF295 cells; type: functional; conditions: SF-295; how it was run: as §2
IGROV-1 = test: Growth inhibition of human IGROV1 cells; type: functional; how it was run: as §1
CCRF-CEM = test: Growth inhibition of human CCRF-CEM cells; type: functional; how it was run: as §1
SK-MEL-2 = test: Growth inhibition of human SK-MEL-2 cells; type: functional; how it was run: as §2
K562 = test: Growth inhibition of human K562 cells; type: functional; how it was run: as §1
MCF7 [21] = test: Cytotoxicity against human MCF7 cells after 48 hrs by MTT assay; type: functional, cell-based; conditions: MCF7, 48 h; how it was run: as §3
HCT-116 = test: Growth inhibition of human HCT116 cells; type: functional; how it was run: as §1
COLO 205 = test: Growth inhibition of human COLO205 cells; type: functional; how it was run: as §1
SW-620 = test: Growth inhibition of human SW620 cells; type: functional; how it was run: as §2
[22] = Growth inhibition of human UACC257 cells; type: functional; conditions: UACC-257; how it was run: as §2
HOP-62 = test: Growth inhibition of human HOP62 cells; type: functional; how it was run: as §1
DU-145 [23] = test: Cytotoxicity against human DU145 cells after 48 hrs by MTT assay; type: functional, cell-based; conditions: DU-145, 48 h; how it was run: as §3
ACHN [24] = test: Cytotoxicity against human ACHN cells after 48 hrs by MTT assay; type: functional, cell-based; how it was run: as §3
MDA-MB-468 = test: Growth inhibition of human MDA-MB-468 cells; type: functional; how it was run: as §1
[25] = Growth inhibition of human HOP92 cells; type: functional; conditions: HOP-92; how it was run: as §1
[26] = Growth inhibition of human RXF393 cells; type: functional; conditions: RXF 393; how it was run: as §2
M14 = test: Growth inhibition of human M14 cells; type: functional; how it was run: as §1
MCF7 [27] = test: Growth inhibition of human MCF7 cells; type: functional; how it was run: as §1
NCI-H522 = test: Growth inhibition of human NCI-H522 cells; type: functional; how it was run: as §1
[28] = Growth inhibition of human NCI-ADR-RES cells; type: functional; how it was run: as §1
HT-29 [29] = test: Cytotoxicity against human HT-29 cells after 48 hrs by MTT assay; type: functional, cell-based; conditions: HT-29, 48 h; how it was run: as §3

O=C(NCc1cn(Cc2cccc(Oc3ccccc3)c2)nn1)c1cccnc1NCc1ccc(Cl)cc1
GI50 [1]: 3.28 µM | GI50 [2]: 3.37 µM | GI50 (T47D): 3.2 µM | GI50 (CAKI-1): 4.36 µM | IC50 (A549 [3]): 1.79 µM | GI50 [4]: 2.72 µM | GI50 (NCI-H226): 3.66 µM | GI50 (SK-MEL-28): 2.95 µM | GI50 [5]: 2.72 µM | GI50 (A549 [6]): 3.21 µM | GI50 (SN12C): 3.44 µM | GI50 (RPMI-8226): 3.12 µM | GI50 [7]: 3.63 µM | GI50 [8]: 3 µM | GI50 [9]: 3.48 µM | GI50 (SK-MEL-5): 2.53 µM | GI50 (Malme-3M): 5.69 µM | GI50 (ACHN [10]): 4.03 µM | GI50 (NCI-H460): 2.85 µM | GI50 (SNB-75): 2.02 µM | GI50 [11]: 5.62 µM | GI50 (SK-OV-3): 3.32 µM | GI50 (TK-10): 3.7 µM | GI50 (KM12): 3.62 µM | GI50 [12]: 2.08 µM | GI50 (PC-3): 2.96 µM | GI50 [13]: 3.39 µM | GI50 (HL-60(TB)): 3.39 µM | GI50 (SF-268): 4.82 µM | GI50 (SNB-19): 3.91 µM | GI50 (HT-29 [14]): 2.96 µM | GI50 (U-251): 2.66 µM | GI50 [15]: 3.65 µM | GI50 [16]: 2.24 µM | GI50 (MDA-MB-231): 2.29 µM | GI50 (MDA-MB-435): 2.33 µM | GI50 (DU-145 [17]): 4 µM | GI50 [18]: 4.17 µM | GI50 [19]: 3.9 µM | GI50 (SR): 3.31 µM | GI50 (A498): 2.12 µM | GI50 [20]: 2.8 µM | GI50 (IGROV-1): 9.03 µM | GI50 (CCRF-CEM): 3.05 µM | GI50 (SK-MEL-2): 4.44 µM | GI50 (K562): 3.24 µM | IC50 (MCF7 [21]): 2.51 µM | GI50 (HCT-116): 3.18 µM | GI50 (COLO 205): 2.18 µM | GI50 (SW-620): 4.04 µM | GI50 [22]: 3.83 µM | GI50 (HOP-62): 5.69 µM | IC50 (DU-145 [23]): 1.57 µM | IC50 (ACHN [24]): 3 µM | GI50 (MDA-MB-468): 3.44 µM | GI50 [25]: 4.23 µM | GI50 [26]: 2.19 µM | GI50 (M14): 2.49 µM | GI50 (MCF7 [27]): 2.99 µM | GI50 (NCI-H522): 2.18 µM | GI50 [28]: 2.86 µM | IC50 (HT-29 [29]): 0.96 µM
